KCNQ1 pot = potentiators or activators of human KCNQ1 potassium channel; hit rate 0.35% among 310,000; CHO-K1 KCNQ1, thallium flux FluxOR fluorescence; stronger effect = higher value; B-score at 10 µM; P51787;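 active = fluorescence ratio B-score, a plate-corrected score, at least three library SD, with initial intensity B-score within 5 SD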
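assay system = KCNQ1-transfected CHO-K1 cells | medium = assay buffer with matched DMSO | probe or stimulus = depolarizing K+/Tl+ stimulus, K2SO4 and Tl2SO4 each 12.5 mM in 5x stock | dosing = single dose | incubation = dye 90 min, compound 20 min, room temperature | detection = kinetic FluxOR fluorescence, 10 s baseline plus 110 s post-stimulus | evaluation = ratio B score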
KCNK9 block = human KCNK9 channel inhibition. Q9NPC2. HEK293 KCNK9, FluxOR thallium flux fluorescence; stronger effect = lower value. B-score at 10 µM. hit rate 1.2% among 310,000;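 active = ratio B-score over 3 SD below the library mean, with starting fluorescence within 5 SD of its mean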;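 note: negative B-score means less thallium flux so channel inhibition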
Kir21 inh = Kir2.1 (mouse) channel inhibition; P35561; HEK293-Kir2.1, FluxOR thallium flux fluorescence; stronger effect = lower value; B-score at 10 µM; hit rate 0.85% among 310,000; AID 1672;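 active = fluorescence ratio B-score at or below minus 3 SD of library scores, with starting-brightness B-score within 2 SD, cut at about -4.2 in these data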;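 note: channel flux triggered by added potassium and thallium sulfate stimulus; B-score of peak minus minimum fluorescence over baseline after thallium stimulus; more negative B-score means stronger Kir2.1 block with less thallium influx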
KCNQ1 inh = inhibitors of human KCNQ1 potassium channel | CHO-K1 KCNQ1, FluxOR thallium flux fluorescence; stronger effect = higher value | AID 2642 | B-score at 10 µM | hit rate 1.3% among 310,000;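 active = compounds whose thallium flux B-score, printed positive for inhibition, exceeds three library SD while starting fluorescence stays within three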;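 note: channel opened by potassium depolarization with thallium stimulus after 20 min compound exposure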
hERG protect = shields human hERG channel from block by proarrhythmic agents. Q12809. CHO-hERG, FluxOR thallium flux, dofetilide IC70 present. activation (rescue from dofetilide block), less the hit threshold, % at 10 µM. hit rate 0.51% among 310,000;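 active = activation above the mean of controls blocked by dofetilide plus 5 SD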;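 note: thallium influx through hERG after potassium depolarization seen as dye fluorescence rise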
KCNK3 block = human KCNK3 channel inhibition, primary screen | CHO-KCNK3 thallium flux, FluxOR fluorescence; stronger effect = lower value | B-score at 10 µM | hit rate 0.84% among 340,000 | AID 602410;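 active = B-score under library mean minus 4 SD, starting fluorescence ratio at most library mean plus 5 SD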;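 note: more negative B-score means stronger inhibition of thallium flux through KCNK3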
Target sequence (O14649 whole entry, looked up): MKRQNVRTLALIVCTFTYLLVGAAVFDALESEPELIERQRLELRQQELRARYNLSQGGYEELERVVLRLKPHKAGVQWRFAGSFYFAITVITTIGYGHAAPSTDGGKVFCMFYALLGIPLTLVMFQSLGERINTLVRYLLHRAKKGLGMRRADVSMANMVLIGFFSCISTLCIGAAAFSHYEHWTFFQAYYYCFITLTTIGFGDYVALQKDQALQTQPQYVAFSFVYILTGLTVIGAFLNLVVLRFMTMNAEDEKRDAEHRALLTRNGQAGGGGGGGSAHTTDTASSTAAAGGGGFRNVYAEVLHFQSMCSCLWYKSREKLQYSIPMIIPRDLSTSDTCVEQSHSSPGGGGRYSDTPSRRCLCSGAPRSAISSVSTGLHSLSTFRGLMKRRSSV
Each line names hits and unclear results; the compound was inactive in the other large screens; ! = a repeat was not active. This is a sample that favours compounds with a hit; in the whole collection about 3.7% have one here.

Cc1cc(NC(=O)c2ccc(F)cc2F)n(-c2nc3ccccc3[nH]2)n1	none
O=C(Nc1ncc([N+](=O)[O-])s1)c1cccs1	KCNQ1 inh 6!
O=C1S/C(=C\c2ccc(O)c([N+](=O)[O-])c2)C(=O)N1c1ccccc1Cl	KCNQ1 inh 10
C=C1[C@@H](OC(C)=O)CC[C@]2(C)[C@@H]1C[C@@H]1C[C@H](OC(C)=O)C(C)=C([C@@H](OC(C)=O)[C@@H]2OC(C)=O)C1(C)C	none
CCOC(=O)CSc1ccc(S(=O)(=O)N(C)C2CCCCC2)cc1[N+](=O)[O-]	KCNK3 block -10.3
C=CCOc1c(CNc2ccc(S(N)(=O)=O)cc2)cccc1OC	none
C=CCn1c(=S)[nH]c2sc3c(c2c1=O)CCCC3	KCNQ1 pot 65, hERG protect 12
CCNC(=O)C/C(C)=N/NC(=O)C(=O)Nc1ccc(CC)cc1	hERG protect 4.7
CC1CCCCC1NC(=O)COC(=O)c1c2c(nc3ccccc13)/C(=C\c1ccco1)CC2 (centres undefined)	KCNK3 block -11.2 (no result: KCNQ1 pot, KCNK9 block, Kir21 inh, KCNQ1 inh, hERG protect)
COc1cc(/C=C2\C(=O)N(C)C(=S)N2C)ccc1O	KCNQ1 pot 15
CCc1ccc(NC(=O)c2cc3c(C)nc4ccccc4c3o2)cc1	KCNQ1 inh 6
COc1ccc(S(=O)(=O)N(CC(=O)NCc2ccncc2)c2cc(C)cc(C)c2)cc1OC	none
C=CCn1c(=S)[nH]c2ccc(Br)cc2c1=O	KCNQ1 pot 19, hERG protect 10
CCN(C(=O)c1cc2c(=O)[nH]c3ccc(C)cc3c2s1)c1ccccc1C	none
N#CC1(NC(=O)COC(=O)CCCN=C2NS(=O)(=O)c3ccccc32)CCCCC1	none
O=C(Cn1nnc2ccccc21)N/N=C\C=C\c1ccccc1	hERG protect 6.7
Cc1ccc(NC(=O)c2c(Cl)n(C)c3ccccc23)cc1	KCNK9 block -7.1
CCc1cc(C(=O)N2CCCC(CNC(=O)c3ccc(-c4ccccc4)cc3)C2)no1 (centres undefined)	none
CC(C)(O)C(=O)NNC(=S)Nc1ccc(F)c(Cl)c1	none
Nc1nc(Nc2ccc(Cl)cc2)nc2ccccc12	Kir21 inh -14
CCOC(=O)c1cc(-c2ccccc2)sc1NC(=O)C(C)Sc1nnc(C)s1 (centres undefined)	KCNK9 block -7.03
COc1cc2[nH]c(C(=O)N3CCN(c4ccccc4F)CC3)cc2c(OC)c1OC	none
Cc1cc(OCC(=O)NCCCN2CCOCC2)c2c(C)c(C)c(=O)oc2c1	none
O=C(CCC(=O)Nc1nnc(C2CCCCC2)s1)Nc1ccccc1	none
CCCc1cc(-c2nc(N)ncc2-c2csc(C)n2)c(O)cc1OC	Kir21 inh -6.4
O=S(=O)(c1cccc(-c2nnc(SCc3ccc(Cl)cc3)o2)c1)N1CCCCC1	KCNK9 block -7.21
CCCCN(CC)C(=O)CSc1nc2c(sc(=S)n2-c2ccc(OCC)cc2)c(=O)[nH]1	KCNQ1 inh 8
Cc1nc(Oc2ccc(S(=O)(=O)N3CCOCC3)cc2Cl)c2c3c(sc2n1)CCCC3	none
Cc1cc(/C=N/n2cnnc2)c(C)n1-c1cc(Cl)ccc1Cl	KCNQ1 pot 12
Cc1sc2ncn(-c3ccccc3)c(=O)c2c1C	none
Cc1ccccc1NCC(=O)N/N=C/c1c(C)c(C(=O)c2ccc(Cl)cc2)n2ccccc12	KCNQ1 inh 7
COc1ccccc1/C=C/C=C1\Oc2c(ccc(O)c2CN(C)C)C1=O	KCNQ1 inh 10
Cc1cc(OCc2cc(C(=O)NCCN3CCCCC3CO)no2)cc(C)c1Cl (centres undefined)	none
Cn1c(=O)c2nc3ccccc3nc2n(C)c1=O	KCNQ1 pot 10
COc1ccccc1C(=O)ON=C1c2ccccc2-c2ccccc21	KCNK9 block -8.09
CCCS(=O)(=O)N1CCCC(C(=O)NCc2ccc(C)cc2)C1 (centres undefined)	none
CC(=O)c1ccc(N2CCN(C(=O)CN3C(=O)NC4(CCCCC4)C3=O)CC2)c(F)c1	none (no result: KCNQ1 pot, KCNK9 block, Kir21 inh, KCNQ1 inh, hERG protect)
CCC(CCC(=O)Nc1ccc(S(N)(=O)=O)cc1)C(=O)O (centres undefined)	hERG protect 5.1
CCc1ccc2[nH]c(C(=O)Nc3ccc(F)cc3Br)cc2c1	KCNQ1 pot 8
CC1(c2ccccc2)CC(c2ccccc2)=Nc2nonc2N1 (centres undefined)	Kir21 inh -4.4
COc1cc(NC(=S)NNC(=O)C(C)(C)O)cc(OC)c1	hERG protect 8.9
CCOC(=O)c1c(NC(C)=O)sc2c1CCC(C=O)=C2Sc1ccccc1	KCNK9 block -6.9
COc1cc(C(=O)NC(CCSC)C(=O)OCC(=O)C(C)(C)C)cc(OC)c1OC (centres undefined)	none
O=C1C2CC=C(Cl)CC2C(=O)N1CCC[n+]1cccc2ccccc21 (centres undefined)	none
COc1cc(CNCCN2CCOCC2)ccc1OCc1ccc(Cl)cc1	none
N#Cc1ccccc1NC(=S)NC(=O)c1cccnc1	none
O=C(COc1ccccc1)NC(=S)Nc1ccc(Br)cn1	KCNQ1 pot 22
Cc1cc(C)c(/C=N/NC(N)=O)c(C)c1/C=N/NC(N)=O	none
C/C(=N\NC(=O)c1cc2ccccc2cc1O)c1cc2ccccc2o1	KCNQ1 pot 138, hERG protect 55.4
CCOC(=O)c1c(C)oc2c1c(C(c1cccnc1)N1CCCCC1)c(O)c1ccccc12 (centres undefined)	KCNQ1 inh 6
COc1ccccc1CNC(=O)CN(C)Cc1ccc(SC)cc1	Kir21 inh -5.4
Nc1nc(-c2ccccn2)nc(N)c1Cc1ccc(Cl)cc1Cl	KCNQ1 pot 9
Cc1ccc(NC(=Nc2ccc(Br)cc2)N2CCOCC2)cc1C	KCNQ1 inh 6
CC(C)Oc1ccc(Cn2c(=O)oc3ccccc32)cc1	none
Cc1ccc(NC(=O)CN(C)C(=O)c2cc3ccccc3o2)cc1	none
Cc1nn(Cc2ccccc2Cl)c2sc(C(=O)Nc3ccccc3N3CCOCC3)cc12	KCNQ1 inh 6
CC(C)(C)c1ccc(Cn2nnc3c(=O)[nH]c(C4CCCN(C(=O)c5cccs5)C4)nc32)cc1 (centres undefined)	none
Cc1cccc2sc(N(CCCN(C)C)C(=O)c3sc4ccccc4c3Cl)nc12	none (no result: KCNQ1 pot, KCNK9 block, Kir21 inh, KCNQ1 inh, hERG protect)
CN(NS(=O)(=O)c1ccc(Cl)cc1)c1nc(C(F)(F)F)nc2ccccc12	KCNK9 block -7.6
CCOc1ncnc2c1oc1nc(CC(C)C)c3c(c12)CC(C)(C)OC3	none
Cc1cnc(C(=O)OCC(=O)c2ccc(-c3ccccc3)cc2)cn1	none
CCOc1ccc(C(=O)CSc2nnc(C3CC3)n2C)cc1	hERG protect 6.4
COc1ccc(/C=N/NC(=O)c2cc(-c3ccccc3)nc3ccccc23)cc1O	none
Cc1cc(C)n2nc(C(=O)N3CCOCC3)nc2n1	hERG protect 8.0
CCOC(=O)CSc1nc(-c2ccccc2)nc2ccccc12	none
CCOC(=O)C1=C(Cc2ccc(F)cc2)C(=O)c2ccccc2C1=O	none
CCCCc1ccc(/C=C2\C(=O)c3ccccc3C(O)=C2C(=O)OCC)cc1	KCNQ1 pot 9 (no result: KCNK3 block)
CCCCN(C(=O)c1cc(S(=O)(=O)N2CCCCC2)ccc1Cl)c1c(N)n(CC(C)C)c(=O)[nH]c1=O	none (no result: KCNQ1 pot, KCNK9 block, Kir21 inh, KCNQ1 inh, hERG protect)
